14 compounds from PubChem BioAssay can be followed below.

Calls of active or inactive are those of the source.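 Rule for the calls, unless noted: active = Her2 level under about 52% in both replicate screens, with viability over 70% of control (limit read from the data); inconclusive = Her2 under the limit in one screen only, or viability under 70%; inactive = Her2 level above the set limit.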

The nature of assay [1]: Her2 expression decrease, cell viability multiplex – SKBR3 breast tumor cells, AlphaScreen, ATP viability, primary screen (AID 461).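 For Her2 level: lower value means less Her2 protein in the cells.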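 For viability: percent of carrier control wells set as 100% viability.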 The note with it: SKBR3 Her2 protein level, 18-24 h, measured here: SKBR3 viability, ATP luminescence, at 10 µM.
In assay [2] the target is Receptor tyrosine-protein kinase erbB-2 (Homo sapiens) (UniProt P04626). The assay is described as above. Conditions: 18-24 h, at 10 µM, stronger effect = lower value.
Chain of Receptor tyrosine-protein kinase erbB-2 (Homo sapiens) (P04626 whole entry, looked up): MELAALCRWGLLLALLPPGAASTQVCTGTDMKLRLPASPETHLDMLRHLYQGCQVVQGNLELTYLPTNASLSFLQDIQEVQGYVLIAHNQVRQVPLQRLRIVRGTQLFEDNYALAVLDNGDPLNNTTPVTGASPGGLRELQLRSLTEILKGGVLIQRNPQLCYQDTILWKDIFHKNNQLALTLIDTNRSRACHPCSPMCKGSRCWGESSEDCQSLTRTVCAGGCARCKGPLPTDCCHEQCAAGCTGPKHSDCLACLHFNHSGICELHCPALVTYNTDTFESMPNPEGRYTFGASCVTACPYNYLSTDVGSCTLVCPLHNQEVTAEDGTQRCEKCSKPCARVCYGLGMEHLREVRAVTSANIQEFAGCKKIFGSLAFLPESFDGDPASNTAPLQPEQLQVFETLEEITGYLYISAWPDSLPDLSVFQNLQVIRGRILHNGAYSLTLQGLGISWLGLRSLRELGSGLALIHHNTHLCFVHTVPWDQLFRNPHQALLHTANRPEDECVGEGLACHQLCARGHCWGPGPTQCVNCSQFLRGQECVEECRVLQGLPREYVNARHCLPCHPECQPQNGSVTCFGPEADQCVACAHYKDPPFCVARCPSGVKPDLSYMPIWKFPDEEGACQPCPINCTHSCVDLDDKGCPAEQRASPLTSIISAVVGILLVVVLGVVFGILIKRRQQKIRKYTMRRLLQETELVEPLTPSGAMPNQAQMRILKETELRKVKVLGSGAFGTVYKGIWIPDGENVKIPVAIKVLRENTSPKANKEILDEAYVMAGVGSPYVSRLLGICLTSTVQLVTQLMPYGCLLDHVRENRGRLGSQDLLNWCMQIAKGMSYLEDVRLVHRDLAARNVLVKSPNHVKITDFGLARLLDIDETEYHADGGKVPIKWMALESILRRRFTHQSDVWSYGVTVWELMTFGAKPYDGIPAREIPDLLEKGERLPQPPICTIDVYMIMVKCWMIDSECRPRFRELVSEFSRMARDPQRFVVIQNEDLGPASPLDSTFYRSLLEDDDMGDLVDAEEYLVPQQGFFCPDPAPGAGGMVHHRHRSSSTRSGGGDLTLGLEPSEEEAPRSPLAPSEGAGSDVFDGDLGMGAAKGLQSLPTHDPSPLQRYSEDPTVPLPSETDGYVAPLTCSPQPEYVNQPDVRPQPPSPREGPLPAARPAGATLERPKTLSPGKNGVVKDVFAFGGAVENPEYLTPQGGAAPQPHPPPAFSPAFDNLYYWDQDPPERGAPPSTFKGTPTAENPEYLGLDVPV
Assay [3] can be described thus: reduced viability of SK-BR-3 breast cancer cells – cell-based, 24 h, human, pilot screen (AID 572;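 active = viability at or below 10% of carrier control in both of two separate runs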;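 note: compound exposure lasted between 18 and 24 h rather than exactly 24 h; 100% = carrier-treated control wells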). The note with it: SK-BR-3 viability, CellTiter-Glo luminescence, at 10 µM, stronger effect = lower value.
Assay [4] is described as follows: HUVEC growth inhibition – cell-based, human, primary screen (AID 575;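 active = viability at or below 30% in both replicate assays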;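 note: 100% = median of untreated cell wells with 0.1% DMSO on each plate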). The note with it: HUVEC proliferation, CellTiter-Glo luminescence, 72 h; at 10 µM; stronger effect = lower value. In outline:
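Test system: HUVEC primary cells. Quantity: 1250 endothelial cells in each well. Dosing: single-point 10 µM, DMSO 0.1% final. Incubation: 72 h treatment at 37 °C. Measured by: CTG luminescence. Control set: DMSO cell controls and MePR drug controls. Plate: collagen-coated 384-well format.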

The nature of assay [5]: H69AR cell proliferation blockers – human, duplicate replicates, primary screen (AID 580;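 active = viability at or under a set limit in both replicates, limit being median viability minus 3 SD, cut at about 48% in these data, passing the limit was not always enough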;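 note: 100% = mean luminescence of untreated wells and 0% = no signal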). The note with it: H69AR lung tumor cells viability, ATP luminescence, 72 h; at 10 µM; stronger effect = lower value.
Assay [6] is described as follows: MRP1 drug-resistance reversers in H69AR cells – cell-based, doxorubicin co-treatment, pilot screen (AID 601;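 active = viability loss from added drug above about 55%, and viability with drug at most 40%, in both replicates, limit read from the data, passing the limit was not always enough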). Conditions: CellTiter-Glo, 72 h, at 10 µM; for differential viability (reversal): stronger effect = higher value.
The nature of assay [7]: yeast transport mutant growth inhibition pilot in 384-well plates, post-Golgi transport modulator project (AID 636; in the data active = inhibition above about 31%). Conditions: absorbance 615 nm, about 18 h, stronger effect = higher value.
A short description of assay [8]: growth suppression of yeast trafficking mutant, preliminary HTS, modulators of trafficking downstream of Golgi apparatus project, 1536-format plate, OD 615 nm (AID 637; in the data active = inhibition above about 30%). Conditions: yeast transport mutant growth, absorbance 615 nm, 18 h; stronger effect = higher value.
Setting [9] is: H69AR cells + 2 uM doxorubicin, measured here: viability with 2 uM doxorubicin, stronger effect = lower value.
[10] abbreviates: H69AR cells, compound alone cytotoxicity.

For `C=CCOc1nc2c(c(=O)n(C)c(=O)n2C)n1C`, the viability in assay [1] is 96.5%; in assay [3], 96.5% (inactive); in assay [4], 90.9% (inactive); in assay [5], 94.4% (inactive); in assay [6] (setting [9]), 82%; in assay [6] (setting [10]) it was 94.4%. The Her2 level in assay [2] was 100% (inactive). The differential viability (reversal) in assay [6] (H69AR cells + 2 uM doxorubicin) was 12.4% (inactive). The inhibition is -3.25% (inactive) in assay [7] and 1.33% (inactive) in assay [8].
For the compound `COc1cccc(C2=NOC(C(=O)Nc3ccc(C(C)=O)cc3)C2)c1` (stereo not given), the viability was 96% in assay [1]; 96% (inactive) in assay [3]; 96.6% (inactive) in assay [4]; 100% (inactive) in assay [5]; 83.6% in assay [6] (setting [9]); 100% in assay [6] (setting [10]). For the same compound, the Her2 level in assay [2] was 98.5% (inactive). Further, the differential viability (reversal) in assay [6] (H69AR cells + 2 uM doxorubicin) is 16.6% (inactive). Further, the inhibition in assay [7] is -1.58% (inactive); in assay [8] it was -4.73% (inactive).
Regarding `Cc1ccc2c(CNCc3ccco3)cc(=O)oc2c1`, the viability in assay [1] was 117%; in assay [3], 117% (inactive); in assay [4], 84.1% (inactive); in assay [5], 93.5% (inactive); in assay [6] (setting [9]) it was 81.9%; in assay [6] (setting [10]), 93.5%. Also, the Her2 level in assay [2] was 94.5% (inactive). In assay [6] (H69AR cells + 2 uM doxorubicin), the differential viability (reversal) was 11.5% (inactive). Further, the inhibition in assay [7] is -1.07% (inactive); in assay [8], -4.03% (inactive).
For the compound `CCCCc1ccc(NC(=O)N[C@H](C(=O)O)C(C)CC)cc1` (stereo not given in full), the viability in assay [1] was 112%; in assay [3], 112% (inactive); in assay [4], 79.5% (inactive); in assay [5], 99.7% (inactive); in assay [6] (setting [9]) it was 90.8%; in assay [6] (setting [10]), 99.7%. The Her2 level in assay [2] was 82% (inactive). Also, the differential viability (reversal) in assay [6] (H69AR cells + 2 uM doxorubicin) is 8.86% (inactive). Further, the inhibition in assay [7] was -5.92% (inactive); in assay [8], -2.38% (inactive).
In the case of `C=CCOC(=O)C(C#N)c1nc2ccccc2nc1N1CCN(Cc2ccccc2)CC1` (stereo not given), the viability is 94% in assay [1]; 94% (inactive) in assay [3]; 77.7% (inactive) in assay [4]; 84.1% (inactive) in assay [5]; 93.6% in assay [6] (setting [9]); 84.1% in assay [6] (setting [10]). Also, in assay [2], the Her2 level was 79% (inactive). For the same compound, the differential viability (reversal) in assay [6] (H69AR cells + 2 uM doxorubicin) is -9.45% (inactive). Also, the figures for the inhibition in assay [7] and in assay [8] were -4.53% (inactive) and 2.3% (inactive), respectively.
For the compound `O=C1CC(N2CCOCC2)C(=O)N1c1ccccc1Cl` (stereo not given), the viability was 103% in assay [1]; 103% (inactive) in assay [3]; 87.2% (inactive) in assay [4]; 104% (inactive) in assay [5]; 96.6% in assay [6] (setting [9]); 104% in assay [6] (setting [10]). In addition, the Her2 level in assay [2] is 87.5% (inactive). In assay [6] (H69AR cells + 2 uM doxorubicin), the differential viability (reversal) is 7.5% (inactive). For the same compound, the results for the inhibition in assay [7] and in assay [8] were -6.4% (inactive) and -5.24% (inactive), respectively.
On to `COc1cc(-c2nc(-c3cccc(C(F)(F)F)c3)no2)cc(OC)c1OC`, for which the viability in assay [1] was 102%; in assay [3], 102% (inactive); in assay [4], 94.4% (inactive); in assay [5], 93.4% (inactive); in assay [6] (setting [9]) it was 82.6%; in assay [6] (setting [10]), 93.4%. In assay [2], the Her2 level was 99.5% (inactive). The differential viability (reversal) in assay [6] (H69AR cells + 2 uM doxorubicin) was 10.7% (inactive). The inhibition in assay [7] is -1.87% (inactive); in assay [8], -2.58% (inactive).
Consider `COC(=O)c1ccc(NC(=O)CN2C(=O)CSC2=O)cc1`, for which the viability in assay [1] is 104%; in assay [3], 104% (inactive); in assay [4], 90.1% (inactive); in assay [5] it was 106% (inactive); in assay [6] (setting [9]) it was 94.4%; in assay [6] (setting [10]), 106%. For the same compound, in assay [2], the Her2 level was 93% (inactive). For the same compound, the differential viability (reversal) in assay [6] (H69AR cells + 2 uM doxorubicin) is 12% (inactive). For the same compound, the inhibition in assay [7] was -4.67% (inactive); in assay [8], 2.3% (inactive).
For `CC1(C)Cc2c(sc3ncnc(N)c23)CO1`, the viability in assay [1] is 116%; in assay [3], 116% (inactive); in assay [4] it was 96.6% (inactive); in assay [5], 95.6% (inactive); in assay [6] (setting [9]), 87.3%; in assay [6] (setting [10]), 95.6%. In addition, in assay [2], the Her2 level is 92.5% (inactive). Moreover, in assay [6] (H69AR cells + 2 uM doxorubicin), the differential viability (reversal) was 8.37% (inactive). Besides, the inhibition in assay [7] was -7.47% (inactive); in assay [8], 1.48% (inactive).
Regarding `COc1ccc2[nH]c(=O)c(CN(CCO)S(=O)(=O)c3ccc4c(c3)OCCO4)cc2c1`, the viability in assay [1] is 85%; in assay [3] it was 85% (inactive); in assay [4] it was 99.8% (inactive); in assay [5], 94% (inactive); in assay [6] (setting [9]), 87%; in assay [6] (setting [10]) it was 94%. The Her2 level in assay [2] was 97.5% (inactive). In addition, in assay [6] (H69AR cells + 2 uM doxorubicin), the differential viability (reversal) was 6.97% (inactive). In addition, the inhibition in assay [7] was -5.07% (inactive); in assay [8], -2.3% (inactive).
On to `Cc1noc(C)c1S(=O)(=O)N1CCCC(C(=O)NCCc2ccc(Cl)cc2)C1` (stereo not given), for which the viability was 89% in assay [1]; 89% (inactive) in assay [3]; 98.1% (inactive) in assay [4]; 97.1% (inactive) in assay [5]; 91.7% in assay [6] (setting [9]); 97.1% in assay [6] (setting [10]). For the same compound, the Her2 level in assay [2] was 82% (inactive). The differential viability (reversal) in assay [6] (H69AR cells + 2 uM doxorubicin) was 5.35% (inactive). Moreover, the values for the inhibition in assay [7] and in assay [8] were -5.34% (inactive) and 4.76% (inactive), respectively.
In the case of `CC(C)CCNC(=O)NC(=O)CN1C(=O)NC2(CCCCC2)C1=O`, the viability in assay [1] was 90%; in assay [3] it was 90% (inactive); in assay [4], 104% (inactive); in assay [5], 96.9% (inactive); in assay [6] (setting [9]), 101%; in assay [6] (setting [10]) it was 96.9%. Further, in assay [2], the Her2 level was 120% (inactive). For the same compound, in assay [6] (H69AR cells + 2 uM doxorubicin), the differential viability (reversal) was -4.12% (inactive). Further, the inhibition in assay [7] is 1.32% (inactive); in assay [8], 10.9% (inactive).
Regarding `Cc1[nH]n2c(=O)cc(Cc3ccccc3)nc2c1C#N`, the viability in assay [1] is 97.5%; in assay [3], 97.5% (inactive); in assay [4], 97.1% (inactive); in assay [5] it was 81.5% (inactive); in assay [6] (setting [9]), 91.6%; in assay [6] (setting [10]) it was 81.5%. In addition, the Her2 level in assay [2] is 80% (inactive). The differential viability (reversal) in assay [6] (H69AR cells + 2 uM doxorubicin) is -10.1% (inactive). Also, the inhibition is -2.89% (inactive) in assay [7] and -1.45% (inactive) in assay [8].
`CCN(CCCNC(=O)c1cn(CC)c2ccc(S(=O)(=O)N(C)C)cc2c1=O)c1cccc(C)c1`: the viability is 98% in assay [1]; 98% (inactive) in assay [3]; 61.6% (inactive) in assay [4]; 80% (inactive) in assay [5]; 19.6% in assay [6] (setting [9]); 80% in assay [6] (setting [10]). The Her2 level in assay [2] is 74.5% (inactive). Also, the differential viability (reversal) in assay [6] (H69AR cells + 2 uM doxorubicin) is 60.4% (active). The inhibition was -2.8% (inactive) in assay [7] and 4.26% (inactive) in assay [8].
